Source: ChEMBL document CHEMBL1124663, “Design, synthesis, antineoplastic activity, and chemical properties of bis(carbamate) derivatives of 4,5-bis(hydroxymethyl)imidazole” (J Med Chem, 1989)

Assays:
Mus musculus [1] = assay: Body weight difference (BWD) of test animals administered with 100 mg/kg compound is determined on day 14 for M5076 minus 1 tumor cells; format: functional
Outline: (§1)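 M5076 sarcoma: 10^6 cells inoculated ip on day 0 in B6C3F1 mice. Fresh saline suspension dosed ip every fourth day, on days 1, 5, 9 and 13. Body weight difference in g (treated minus control) taken as day 14 minus day 1. Ten mice per group.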

Mus musculus [2] = assay: The toxicity day was evaluated […] for M5076 minus 1 tumor cells of test animals dosed with 200 mg/kg of compound; 10/10; format: functional
Outline: (§2)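 M5076 sarcoma, 10^6 cells, inoculated ip into B6C3F1 mice on day 0. Fresh saline suspension given ip every fourth day (days 1, 5, 9, 13). Toxicity survivors were scored on day 5 as survivors over initial group. Body-weight difference was day 14 minus day 1.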

Mus musculus [3] = assay: Ability of 100 mg/kg of compound to kill L1210 tumor cells in mice is expressed as the log of the tumor cell population at the onset of treatment minus the log of the tumor cell population at the end of treatment; format: functional
Outline: (§3)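 L1210 leukemia, 10^5 cells implanted ip on day 0. Drug given ip daily on days 1-5 as a saline suspension freshly prepared before each injection. Read-out is median survival of treated versus control mice (% T/C), and log cell kill is derived from it.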

Mus musculus [4] = assay: Toxicity day evaluation was carried out on day 5 for animal dosed with 50 mg/kg compound; 6/6; format: organism-based; design: dose 50 mg/kg; details: in vivo
Mus musculus [5] = assay: Body weight difference (BWD) of test animals administered with 60 mg/kg compound is determined on […] tumor cells; format: functional
Outline: (§4)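 MX-1 human mammary xenograft: solid tumour fragment (1 mm3, 0.5 mg) placed as a subrenal capsule implant on day 0 in NCR-nu mice. Fresh saline suspension dosed ip on days 1, 5 and 9. Body weight difference in g (treated minus control) recorded. Assay evaluated on day 11. Six mice per group.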

Mus musculus [6] = assay: The toxicity day was evaluated on day 0 for LOX tumor cells of test animals dosed with 100 mg/kg of compound; 6/6; format: functional
Mus musculus [7] = assay: Ability of 50 mg/kg of compound to kill L1210 tumor cells in mice is expressed as the log of the tumor cell population at the onset of treatment minus the log of the tumor cell population at the end of treatment; format: functional; outline: as §3
Mus musculus [8] = assay: Ability of 25 mg/kg of compound to kill L1210 tumor cells in mice is expressed as the log of the tumor cell population at the onset of treatment minus the log of the tumor cell population at the end of treatment; format: functional; outline: as §3
Mus musculus [9] = assay: The percent of the median survival time of test mice compared to control mice, administered with 25 mg/kg compound on day 14 for M5076 minus 1 tumor cells; format: functional
Outline: (§5)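 M5076 sarcoma, 10^6 cells ip on day 0 in B6C3F1 mice. Drug given ip as a fresh saline suspension every fourth day (days 1, 5, 9, 13). % T/C is median survival of treated versus control mice, counting long-term survivors. Cures are 60-day survivors. Log cell kill is derived from this.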

Mus musculus [10] = assay: Body weight difference (BWD) of test animals administered with 12.5 mg/kg compound is determined on day 5 for L1210 tumor cells; format: functional
Outline: (§6)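 L1210 leukaemia: 10^5 cells implanted ip on day 0 in mice. Freshly prepared saline suspension given ip once daily on days 1–5. Body weight difference in g (treated minus control) taken as day 5 minus day 1. Six animals per dose.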

Mus musculus [11] = assay: The toxicity day was evaluated on day 5 for L1210 tumor cells of test animals dosed with 200 mg/kg of compound; 0/6; format: functional
Outline: (§7)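 L1210 leukaemia, 10^5 cells, implanted ip on day 0. Freshly prepared saline suspension dosed ip daily on days 1-5. Toxicity evaluated on day 5 as survivors over animals in the initial test group.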

Mus musculus [12] = assay: Body weight difference (BWD) of test animals administered with 25 mg/kg compound is determined on day 14 for M5076 minus 1 tumor cells; format: functional; outline: as §1
Mus musculus [13] = assay: Ability of 50 mg/kg of compound to kill M5076 tumor cells in mice is expressed as the log of the tumor cell population at the onset of treatment minus the log of the tumor cell population at the end of treatment; format: functional; outline: as §5
Mus musculus [14] = assay: Toxicity day evaluation was carried out on day 5 for animal dosed with 12.5 mg/kg compound; 6/6; format: organism-based; design: dose 12.5 mg/kg; details: in vivo
Mus musculus [15] = assay: The toxicity day was […] tumor cells of test animals dosed with 400 mg/kg of compound; 1/10; format: functional, M5076; outline: as §2
Mus musculus [16] = assay: The toxicity day was evaluated on day 0 for LOX tumor cells of test animals dosed with 200 mg/kg of compound; 3/6; format: functional
Mus musculus [17] = assay: The percent of the median survival time of test mice compared to control mice, administered with 12.5 mg/kg compound on day 5 for L1210 tumor cells; format: functional; outline: as §3
Mus musculus [18] = assay: Toxicity day evaluation was carried out on day 5 for animal dosed with 100 mg/kg compound; 6/6; format: organism-based; design: dose 100 mg/kg; details: in vivo
Mus musculus [19] = assay: Body weight difference (BWD) of test animals administered with 200 mg/kg compound is determined on day 5 for L1210 tumor cells; format: functional; outline: as §6
Mus musculus [20] = assay: The toxicity day was evaluated on day 5 for L1210 tumor cells of test animals dosed with 12.5 mg/kg of compound; 6/6; format: functional; outline: as §7
Mus musculus [21] = assay: Body weight difference (BWD) of test animals administered with 200 mg/kg compound is determined on day 10 for LOX tumor cells.
Mus musculus [22] = assay: Ability of 6.25 mg/kg of compound to kill tumor cells in mice is expressed as the log of the tumor cell population at the onset of treatment minus the log of the tumor cell population at the end of treatment; format: functional
Mus musculus [23] = assay: Toxicity day evaluation was carried out on day 5 for animal dosed with 25 mg/kg compound; 6/6; format: organism-based; design: dose 25 mg/kg; details: in vivo
Mus musculus [24] = assay: Body weight difference (BWD) of test animals administered with 50 mg/kg compound is determined on day 5 for L1210 tumor cells; format: functional; outline: as §6
Mus musculus [25] = assay: The percent of the median survival time of test mice compared to control mice, administered with 50 mg/kg compound on day 5 for L1210 tumor cells; format: functional; outline: as §3
Mus musculus [26] = assay: Body weight difference (BWD) of test animals administered with 100 mg/kg compound is determined on […] tumor cells; format: functional; outline: as §4
Mus musculus [27] = assay: The toxicity day was evaluated […] for M5076 minus 1 tumor cells of test animals dosed with 25 mg/kg of compound; 10/10; format: functional; outline: as §2
Mus musculus [28] = assay: The toxicity day was evaluated […] for MX-1 tumor cells of test animals dosed with 100 mg/kg of compound; 6/6; format: functional
Outline: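 Human MX-1 mammary xenograft, a 1 mm3 (0.5 mg) tumor fragment implanted under the renal capsule of NCR-nu mice on day 0. Drug given ip as a fresh saline suspension on days 1, 5 and 9. Tumor size is assessed on day 11. A negative % T/C is percent shrinkage relative to the initial implant. Survivors in the toxicity group are […].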

Mus musculus [29] = assay: The toxicity day was evaluated on day 0 for LOX tumor cells of test animals dosed with 25 mg/kg of compound; 6/6; format: functional
Mus musculus [30] = assay: Body weight difference (BWD) of test animals administered with 50 mg/kg compound is determined on day 10 for LOX tumor cells.

Q: With CNC(=O)OCc1nc(SC)n(C)c1COC(=O)NC as the compound, how does the BWD (Mus musculus [1]) read?
A: -1.2 g

Q: And the “Survivors / animals tested” value (Mus musculus [2])?
A: 10

Q: What about the KE (Mus musculus [3]) of the same compound?
A: -0.29

Q: What about the “Survivors / animals tested” value (Mus musculus [4]) of the same compound?
A: 6

Q: What about the BWD (Mus musculus [5]) of the same compound?
A: -1.9 g

Q: And the “Survivors / animals tested” value (Mus musculus [6])?
A: 6

Q: And the KE (Mus musculus [7])?
A: -1.94

Q: What about the KE (Mus musculus [8]) of the same compound?
A: -2.23

Q: What about the T/C (Mus musculus [9]) of the same compound?
A: 122%

Q: What about the BWD (Mus musculus [10]) of the same compound?
A: -0.2 g

Q: And the “Survivors / animals tested” value (Mus musculus [11])?
A: 0

Q: And the BWD (Mus musculus [12])?
A: -2 g

Q: And the KE (Mus musculus [13])?
A: -1.63

Q: What about the “Survivors / animals tested” value (Mus musculus [14]) of the same compound?
A: 6

Q: And the “Survivors / animals tested” value (Mus musculus [15])?
A: 1

Q: What about the “Survivors / animals tested” value (Mus musculus [16]) of the same compound?
A: 3

Q: What about the T/C (Mus musculus [17]) of the same compound?
A: 103%

Q: And the “Survivors / animals tested” value (Mus musculus [18])?
A: 6

Q: And the BWD (Mus musculus [19])?
A: -3.6 g

Q: And the “Survivors / animals tested” value (Mus musculus [20])?
A: 6

Q: What about the BWD (Mus musculus [21]) of the same compound?
A: -11.5 g

Q: What about the KE (Mus musculus [22]) of the same compound?
A: -0.83

Q: And the “Survivors / animals tested” value (Mus musculus [23])?
A: 6

Q: What about the BWD (Mus musculus [24]) of the same compound?
A: -0.5 g

Q: What about the T/C (Mus musculus [25]) of the same compound?
A: 124%

Q: What about the BWD (Mus musculus [26]) of the same compound?
A: -2.7 g

Q: What about the “Survivors / animals tested” value (Mus musculus [27]) of the same compound?
A: 10

Q: What about the “Survivors / animals tested” value (Mus musculus [28]) of the same compound?
A: 6

Q: What about the “Survivors / animals tested” value (Mus musculus [29]) of the same compound?
A: 6

Q: And the BWD (Mus musculus [30])?
A: -3.3 g
